Test results reported in ChEMBL document CHEMBL1671806, “New imidazolidinedione derivatives as antimalarial agents” (Bioorg Med Chem, 2011).
Converted amounts (≈) assume the structure as drawn. The source made the active and inactive calls. The calls are words filed in the database; no cut-off is given here.

Legend:
Mus musculus = species on record: Mus musculus; test: Metabolic stability in mouse liver microsome by LC-MS/MS method; conditions: liver microsomes
[1] = Toxicity in Plasmodium berghei sporozoites infected orally dosed mouse administered for three consecutive days one day before infection; format: organism-based; conditions: in vivo, po
Summary of the method: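 Mice received P. berghei sporozoites. Each compound was ground and suspended in hydroxyethylcellulose plus Tween 80, then given orally at several dose levels up to 320 mg/kg/day. Dosing was once daily for three consecutive days: the day before, 4 h before, and the day after sporozoite inoculation.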

Plasmodium falciparum [2] = test: Antimicrobial activity against Plasmodium falciparum TM91C235 by microdilution method; format: functional, organism-based
Plasmodium falciparum [3] = test: Antimicrobial activity against Plasmodium falciparum W2 by microdilution method; format: functional, organism-based
Plasmodium berghei [4] = test: Antiplasmodial activity against Plasmodium berghei sporozoites infected in orally dosed mouse administered for three consecutive days one day before infection; format: functional; conditions: po, 24 h, read-out: MED
Summary of the method: (§1)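 Mice were inoculated with P. berghei sporozoites. For oral dosing, compounds were ground and suspended in hydroxyethylcellulose plus Tween 80; for sc dosing, they were suspended in peanut oil. Doses were given once daily on three consecutive days: the day before, 4 h before, and the day after inoculation. Several dose levels were used, up to 320 mg/kg/day. Cure was scored.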

Plasmodium falciparum [5] = test: Antimicrobial activity against Plasmodium falciparum D6 by microdilution method; format: functional, organism-based
Plasmodium berghei [6] = test: Antiplasmodial activity against Plasmodium berghei sporozoites infected in orally dosed mouse assessed as cure from infection 160 mg/kg/day, po administered for three consecutive days before infection measured after at day 31; format: functional, organism-based
Summary of the method: as §1

Homo sapiens = species on record: Homo sapiens; test: Metabolic stability in human liver microsome by LC-MS/MS method; conditions: liver microsomes
Plasmodium cynomolgi [7] = test: Antiplasmodial activity against Plasmodium cynomolgi sporozoites infected in Rhesus monkey assessed as duration for detection of parasites in blood at 30 mg/kg/day, im administered for three consecutive days before infection (reference value: 8 days); format: functional; conditions: route intramuscular
Plasmodium cynomolgi [8] = test: Antiplasmodial activity against Plasmodium cynomolgi sporozoites infected in Rhesus monkey assessed as delay in detection of parasites in blood at 30 mg/kg/day, im administered for three consecutive days before infection; format: functional; conditions: route intramuscular
[9] = Plasmodium falciparum, TM91C235, read-out: IC50
[10] = Plasmodium falciparum, W2, read-out: IC50
[11] = Plasmodium falciparum, D6, read-out: IC50

Row | Structure (SMILES) | half-life (Mus musculus) [h] | MTD at 3 days [1] [mg/kg/day] | IC50 (Plasmodium falciparum [2]) [µg/mL] | IC50 (Plasmodium falciparum [2]; [9]) [µg/mL] | IC50 (Plasmodium falciparum [3]) [µg/mL] | IC50 (Plasmodium falciparum [3]; [10]) [µg/mL] | minimal effective dose (Plasmodium berghei [4]) [mg/kg/day] | IC50 (Plasmodium falciparum [5]) [µg/mL] | IC50 (Plasmodium falciparum [5]; [11]) [µg/mL] | Activity (Plasmodium berghei [6]) | half-life (Homo sapiens) [h] | Time (Plasmodium cynomolgi [7]) [days] | Time (Plasmodium cynomolgi [8]) [days]
1 | CCCCCCN/C(=N\C1=NC(=O)C(=O)N1C(C)C)Nc1ccc(Cl)c(Cl)c1 | 0.131 | ≥ 160 | 2.8 (≈ 6.57 µM) | 2.8 (≈ 6.57 µM) | 2.62 (≈ 6.15 µM) | 2.62 (≈ 6.15 µM) | > 160 | 1.35 (≈ 3.17 µM) | 1.35 (≈ 3.17 µM) | – | – | – | –
2 | CON/C(=N\C1=NC(=O)C(=O)N1C(C)C)Nc1ccc(Cl)c(Cl)c1 | > 1 | < 40 | – | > 5 | – | > 5 | ≥ 40 | – | > 5 | Active | > 1 | – | –
3 | CC(C)N1C(=O)C(=O)N=C1/N=C(\NCCCN(C)C)Nc1ccc(Cl)c(Cl)c1 | > 1 | ≥ 160 | – | > 5 | – | > 5 | > 160 | – | > 5 | – | > 1 | – | –
4 | CC(C)N1C(=O)C(=O)N=C1/N=C(\NCc1ccccc1)Nc1ccc(Cl)c(Cl)c1 | > 1 | ≥ 320 | – | > 5 | 1.3 (≈ 3.01 µM) | 1.3 (≈ 3.01 µM) | > 320 | 2.36 (≈ 5.46 µM) | 2.36 (≈ 5.46 µM) | – | > 1 | – | –
5 | CC(C)N1C(=O)C(=O)N=C1/N=C(\NCC(C)(C)C)Nc1ccc(Cl)c(Cl)c1 | > 1 | ≥ 320 | 0.95 (≈ 2.3 µM) | 0.95 (≈ 2.3 µM) | 0.37 (≈ 0.897 µM) | 0.37 (≈ 0.897 µM) | 160 | 1.1 (≈ 2.67 µM) | 1.1 (≈ 2.67 µM) | Active | > 1 | – | –
6 | C=CCON/C(=N\C1=NC(=O)C(=O)N1C(C)C)Nc1ccc(Cl)c(Cl)c1 | > 1 | 120 | – | > 15 | 6.7 (≈ 16.8 µM) | 6.7 (≈ 16.8 µM) | 160 | 8.5 (≈ 21.3 µM) | 8.5 (≈ 21.3 µM) | Active | > 1 | – | –
7 | CC(C)N1C(=O)C(=O)N=C1/N=C(\NOCc1ccccc1)Nc1ccc(Cl)c(Cl)c1 | 0.214 | ≥ 160 | – | > 5 | – | > 5 | > 160 | – | > 5 | – | > 1 | 27 | 19
8 | CC(C)N1C(=O)C(=O)N=C1/N=C(\NCCCCCCNC(=O)OC(C)(C)C)Nc1ccc(Cl)c(Cl)c1 | 0.182 | ≥ 160 | – | > 5 | 1.46 (≈ 2.7 µM) | 1.46 (≈ 2.7 µM) | > 160 | – | > 5 | – | 0.208 | – | –
9 | CC(C)N1C(=O)C(=O)N=C1/N=C(/Nc1ccc(Cl)c(Cl)c1)NC1C2CC3CC(C2)CC1C3 (stereo not given) | 0.124 | ≥ 320 | 2.07 (≈ 4.35 µM) | 2.07 (≈ 4.35 µM) | 2.68 (≈ 5.63 µM) | 2.68 (≈ 5.63 µM) | > 320 | 0.81 (≈ 1.7 µM) | 0.81 (≈ 1.7 µM) | – | 0.093 | – | –
10 | CCON/C(=N\C1=NC(=O)C(=O)N1C(C)C)Nc1ccc(Cl)c(Cl)c1 | > 1 | < 40 | – | > 5 | – | > 5 | 160 | – | > 5 | Active | > 1 | – | –
11 | CCN(CC)CCN/C(=N\C1=NC(=O)C(=O)N1C(C)C)Nc1ccc(Cl)c(Cl)c1 | 0.294 | ≥ 160 | – | > 5 | – | > 5 | > 160 | – | > 5 | – | 0.525 | – | –
12 | CC(C)N1C(=O)C(=O)N=C1/N=C(\NOC(C)(C)C)Nc1ccc(Cl)c(Cl)c1 | > 1 | ≥ 160 | 3.36 (≈ 8.11 µM) | 3.36 (≈ 8.11 µM) | 1.14 (≈ 2.75 µM) | 1.14 (≈ 2.75 µM) | > 160 | 2.75 (≈ 6.64 µM) | 2.75 (≈ 6.64 µM) | – | > 1 | – | –
13 | CC(C)N1C(=O)C(=O)N=C1/N=C(\NCCCCN1CCCC1)Nc1ccc(Cl)c(Cl)c1 | > 1 | ≥ 160 | – | > 5 | 2.3 (≈ 4.92 µM) | 2.3 (≈ 4.92 µM) | > 160 | 1.55 (≈ 3.32 µM) | 1.55 (≈ 3.32 µM) | – | > 1 | – | –
14 | CC(C)N1C(=O)C(=O)N=C1/N=C(\NCCN(C)C)Nc1ccc(Cl)c(Cl)c1 | > 1 | ≥ 160 | – | > 5 | – | > 5 | > 160 | – | > 5 | – | > 1 | – | –
15 | CC(C)N1C(=O)C(=O)N=C1/N=C(\NCCN1CCCC1)Nc1ccc(Cl)c(Cl)c1 | 0.886 | ≥ 160 | – | > 5 | 1.32 (≈ 3 µM) | 1.32 (≈ 3 µM) | > 160 | – | > 5 | – | > 1 | – | –
16 | CC(C)N1C(=O)C(=O)N=C1/N=C(\Nc1ccccc1)Nc1ccc(Cl)c(Cl)c1 | > 1 | ≥ 160 | 2.6 (≈ 6.22 µM) | 2.6 (≈ 6.22 µM) | 0.88 (≈ 2.1 µM) | 0.88 (≈ 2.1 µM) | > 160 | 2.16 (≈ 5.16 µM) | 2.16 (≈ 5.16 µM) | – | > 1 | – | –
17 | CCN/C(=N\C1=NC(=O)C(=O)N1C(C)C)Nc1ccc(Cl)c(Cl)c1 | > 1 | ≥ 160 | – | > 5 | 1.67 (≈ 4.51 µM) | 1.67 (≈ 4.51 µM) | > 160 | – | > 5 | – | > 1 | – | –
18 | CN/C(=N\C1=NC(=O)C(=O)N1C(C)C)Nc1ccc(Cl)c(Cl)c1 | > 1 | ≥ 320 | – | > 5 | – | > 5 | > 320 | – | > 5 | – | > 1 | – | –
19 | CC(C)N1C(=O)C(=O)N=C1/N=C(/Nc1ccc(Cl)c(Cl)c1)NC(C)(C)C | > 1 | ≥ 320 | 1.36 (≈ 3.41 µM) | 1.36 (≈ 3.41 µM) | 1.15 (≈ 2.89 µM) | 1.15 (≈ 2.89 µM) | > 320 | 0.72 (≈ 1.81 µM) | 0.72 (≈ 1.81 µM) | – | > 1 | – | –
